Converted amounts (≈) assume the structure as drawn. Like-named read-outs stand apart in the source and are kept apart here.
Legend:
BCL-2 = test: RT-qPCR transcript expression, BCL-2; assay type: cell-based; details: KATO-III, 48 h (doxorubicin: from 48 h onwards); MF 30 μg/mL or doxorubicin 1.14 μg/mL
CASP7 = test: RT-qPCR transcript expression, CASP7; assay type: cell-based; details: KATO-III, MF 30 μg/mL or doxorubicin 1.14 μg/mL
[1] = test system: WI-38 normal lung fibroblast cell line; test: Cell viability by MTT assay, WI-38; assay type: cell-based; details: Homo sapiens, read-out: IC50 on WI-38
[2] = test system: MCF-7 breast cancer cell line; details: MF from Lisotrigona furua propolis; cited from earlier work
[3] = test system: LU-1 lung cancer cell line; details: MF from Lisotrigona furua propolis; cited from earlier work
KATO-III cells [4] = test: Cell cycle arrest analysis, PI flow cytometry; assay type: cell-based; details: MF 7.5, 15 and 30 μg/mL, from 24 h exposure onwards, P < 0.01
How it was run: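 KATO-III cells at 5 × 10⁵ per well in 6-well plates were exposed to test compound (0, 7.5, 15 and 30 μg/mL final) or 1 % (v/v) DMSO for 24, 48 and 72 h (37 °C, 5 % CO₂). Cells were trypsinized and washed in cold PBS, then fixed in 70 % ethanol on ice for 30 min. They were treated with RNase A (100 μg/mL, 30 min, 37 °C) and stained with PI (50 μg/mL). Flow cytometry recorded 10,000 events per sample, in triplicate.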

KATO-III cells [5] = test: Cell imaging; assay type: cell-based
How it was run: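 KATO-III cells at 5 × 10⁵ per well in 6-well plates were left for 16 h, then given test compound (7.5, 15 or 30 μg/mL), doxorubicin (1.14 μg/mL) or 1 % (v/v) DMSO for 24, 48 and 72 h. Culture was at 37 °C, 5 % CO₂, humidified. Morphology was viewed by light microscopy with camera imaging at 100× and 200×.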

KATO-III cell line = test: Cell viability by MTT assay, KATO-III; assay type: cell-based; details: for IC50: Homo sapiens, KATO III, read-out: IC50 on KATO-III
NFkB = test: RT-qPCR transcript expression, NFkB; assay type: cell-based; details: KATO-III, MF 30 μg/mL or doxorubicin 1.14 μg/mL
CTSB = test: RT-qPCR transcript expression, CTSB; assay type: cell-based; details: KATO-III, MF 30 μg/mL
KATO-III cells [6] = test: Programmed cell death, annexin V/PI flow cytometry; assay type: cell-based; details: for Q2 late apoptotic cells (annexin V+ PI+): 72 h
CASP3 = test: RT-qPCR transcript expression, CASP3; assay type: cell-based; details: KATO-III, MF 30 μg/mL or doxorubicin 1.14 μg/mL
COX2 = test: RT-qPCR transcript expression, COX2; assay type: cell-based; details: KATO-III, MF 30 μg/mL or doxorubicin 1.14 μg/mL
[7] = test system: Caco-2, KB, SK-MEL-28 and HN30 cancer cells; details: SK-MEL-28, HN30; cited from earlier work
[8] = test system: NCI-N87 gastric cancer cells; details: at 200 μg/mL; cited from earlier work
[9] = test system: human gastric adenocarcinoma cell line (AGS cells); details: read-out: IC50 against AGS cells; cited from earlier work

SMILES	BCL-2 transcript expression level vs control (BCL-2)	CASP7 transcript expression level vs control (CASP7; 48 h)	CASP7 transcript expression level vs control (CASP7; 72 h)	IC50 ([1]; WI-38, 24 h)	IC50 ([1]; WI-38, 48 h)	IC50 ([1]; WI-38, 72 h)	IC50 (KATO-III cell line; 24 h)	IC50 (KATO-III cell line; 48 h)	IC50 (KATO-III cell line; 72 h)	NFkB transcript expression level vs control (NFkB; 24 h)	CASP3 transcript expression level vs control (CASP3; 48 h)	CASP3 transcript expression level vs control (CASP3; 72 h)	COX2 transcript expression level vs control (COX2; 24 h)	migration of cancer cells [7]	further results
C/C(=C\CC[C@@H](C)[C@H]1CC[C@@]2(C)[C@@H]3CC[C@H]4C(C)(C)[C@@H](O)CC[C@@]45C[C@@]35CC[C@]12C)C(=O)O [Compound 2, mangiferolic acid]	remained the same as in control cells	significant upregulation	increased in gene expression compared to control cells	22 µg/mL (≈ 48.3 µM)	13.7 µg/mL (≈ 29.9 µM)	11.6 µg/mL (≈ 25.4 µM)	16 µg/mL (≈ 35.1 µM)	12 µg/mL (≈ 26.2 µM)	4.78 µg/mL (≈ 10.5 µM)	upregulated with significant increased	significant upregulation	increased in gene expression compared to control cells	upregulated		IC50 against MCF-7 [2]: 62.85 µg/mL (≈ 138 µM); IC50 against LU-1 [3]: 13.33 µg/mL (≈ 29.2 µM); cell cycle arrest (KATO-III cells [4]): induced detectable levels of cell cycle arrest at the sub-G1 phase and S phase population; morphology of KATO-III cells (KATO-III cells [5]; 15 μg/mL, 24 and 48 h): No significant change in the morphology; morphology of KATO-III cells (KATO-III cells [5]; 30 μg/mL, 48 h, 100× magnification): lower density of cells; NFkB transcript expression level vs control (NFkB; 48 h): significant upregulation; NFkB transcript expression level vs control (NFkB; 72 h): increased in gene expression compared to control cells; CTSB transcript expression level vs control (CTSB; 48 h): significant upregulation; CTSB transcript expression level vs control (CTSB; 72 h): only a slight increase compared to control cells; Q2 late apoptotic cells (annexin V+ PI+) (KATO-III cells [6]; MF 15 μg/mL, listed as MF): slightly increased level of apoptotic cells; COX2 transcript expression level vs control (COX2; 48 h): significant upregulation; COX2 transcript expression level vs control (COX2; 72 h): increased in gene expression compared to control cells
COc1cccc2c1C(=O)c1c(O)c3c(c(O)c1C2=O)C[C@@](O)(C(=O)CO)C[C@@H]3O[C@H]1C[C@H](N)[C@H](O)[C@H](C)O1 [Doxorubicin, doxorubicin, reference compound]	slightly decreased (but not significant)	significantly up-regulated	significantly up-regulated	0.78 µg/mL (≈ 1.44 µM)	0.09 µg/mL (≈ 0.166 µM)	0.02 µg/mL (≈ 0.0368 µM)	1.55 µg/mL (≈ 2.85 µM)	1.43 µg/mL (≈ 2.63 µM)	0.56 µg/mL (≈ 1.03 µM)	no significant difference	significantly up-regulated	significantly up-regulated	no significant difference		CASP7 transcript expression level vs control (CASP7; 24 h): slightly increase; morphology of KATO-III cells (KATO-III cells [5]; 1.14 μg/mL, 72 h): clear loss of cell density; morphology of KATO-III cells (KATO-III cells [5]; 1.14 μg/mL, after 48 h): cell shrinkage and blebbing; fold higher cytotoxicity than compounds 1 and 2 (KATO-III cell line; both cancer and normal cell lines): > 5 fold; Q1 early apoptotic cells (annexin V+ PI−) (KATO-III cells [6]; doxorubicin 1.14 μg/mL, 48 h): significantly enhanced level of early apoptosis; Q2 late apoptotic cells (annexin V+ PI+) (KATO-III cells [6]; doxorubicin 1.14 μg/mL): significantly higher compared to the control (P < 0.01)
COc1c(O)cc2oc3cc(O)c(CC=C(C)C)c(O)c3c(=O)c2c1CC=C(C)C [alpha-mangostin]														inhibited the migration	
CC(C)=CCc1c(O)cc2oc3cc(O)c(O)c(CC=C(C)C)c3c(=O)c2c1O [gamma-mangostin]														inhibited the migration	
O=C1C[C@@H](c2ccccc2)Oc2cc(O)cc(O)c21 [pinocembrin]															cytotoxic activity [8]: 72.5%
O=c1c(O)c(-c2ccc(O)c(O)c2)oc2cc(O)cc(O)c12 [quercetin]															IC50 [9]: 160 µM

— paper PMC11070865 (Heliyon, 2024)
